# Activity calls are given as the source filed them. The calls are words filed in the database; no cut-off is given here.
# Columns and labels:
# Nannizzia gypsea = test: Antifungal activity against Microsporum gypseum MTCC 4490 after 24 hrs by serial dilution method; assay type: functional; details: MTCC 4490, 24 h
# Summary of the method: (§1)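 Fungal MIC by serial tube dilution. Dilutions of test compounds (1.9–500 µg/ml) were made from stock solution. Each tube held 1 ml nutrient broth and received 20 µl of standard strain culture.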
# Saccharomyces cerevisiae = test: Antifungal activity against Saccharomyces cerevisiae MTCC 172 after 24 hrs by serial dilution method; assay type: functional; details: MTCC 172, 24 h; summary of the method: as §1
# Aspergillus niger = test: Antifungal activity against Aspergillus niger MTCC 1344 after 24 hrs by serial dilution method; assay type: functional; details: MTCC 1344, 24 h; summary of the method: as §1
# [1] = Antifungal activity against Cryptococcus gastricus MTCC 1715 after 24 hrs by serial dilution method; assay type: functional; details: Goffeauzyma gastrica; summary of the method: as §1
# Candida albicans = test: Antifungal activity against Candida albicans MTCC 3018 after 24 hrs by serial dilution method; assay type: functional; details: MTCC 3018, 24 h; summary of the method: as §1
# Salmonella typhi = test: Antibacterial activity against Salmonella typhi after 24 hrs by serial dilution method; assay type: functional, Salmonella enterica subsp. enterica serovar Typhi; details: Salmonella enterica
# Summary of the method: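 Serial tube dilution MIC in nutrient broth. Bacteria were grown until OD600 reached 0.4-0.6. Tubes held 5 ml broth plus 1 ml compound at 0.78, 1.56, 3.12, 6.25, 12.5, 25 or 50 µg/ml and were shaken at 180 rpm for 24 h. Initial medium OD was read at 600 nm.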
# Bacillus subtilis = test: Antibacterial activity against Bacillus subtilis MTCC 2451 after 24 hrs by serial dilution method; assay type: functional; details: MTCC 2451, 24 h
# Summary of the method: (§2)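 Serial tube dilution MIC. Strains were grown in nutrient broth to an OD600 of 0.4-0.6. Compounds were tested at 0.78, 1.56, 3.12, 6.25, 12.5, 25 and 50 µg/ml, each in a separate tube containing 5 ml nutrient broth plus 1 ml compound solution. Tubes were incubated 24 h with shaking at 180 rpm. Growth was followed by optical density at 600 nm.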
# Escherichia coli = test: Antibacterial activity against Escherichia coli MTCC 82 after 24 hrs by serial dilution method; assay type: functional; details: MTCC 82, 24 h; summary of the method: as §2
# Staphylococcus aureus = test: Antibacterial activity against Staphylococcus aureus MTCC 96 after 24 hrs by serial dilution method; assay type: functional; details: MTCC 96, 24 h; summary of the method: as §2
# Pseudomonas aeruginosa = test: Antibacterial activity against Pseudomonas aeruginosa MTCC 2642 after 24 hrs by serial dilution method; assay type: functional; details: MTCC 2642, 24 h; summary of the method: as §2
# Klebsiella pneumoniae = test: Antibacterial activity against Klebsiella pneumoniae MTCC 530 after 24 hrs by serial dilution method; assay type: functional, organism-based
SMILES,MIC (Nannizzia gypsea) [mg/L],MIC (Saccharomyces cerevisiae) [mg/L],MIC (Aspergillus niger) [mg/L],MIC [1] [mg/L],MIC (Candida albicans) [mg/L],MIC (Salmonella typhi) [mg/L],MIC (Bacillus subtilis) [mg/L],MIC (Escherichia coli) [mg/L],MIC (Staphylococcus aureus) [mg/L],MIC (Pseudomonas aeruginosa) [mg/L],Activity (Klebsiella pneumoniae)
OC(Cn1cncn1)(Cn1cncn1)c1ccc(F)cc1F [FLUCONAZOLE],1.9,1.9,1.9,31.2,3.9,–,–,–,–,–,–
COc1ccccc1/C=C/C(=O)/C=C/C1=C(C)CCCC1(C)C,88.5,61.4,92.5,> 100,> 100,> 100,25,31.5,22.2,> 100,–
CC1=C(/C=C/C(=O)/C=C/c2ccc(Cl)c(Cl)c2)C(C)(C)CCC1,–,–,–,–,–,> 100,25,22,32.5,–,–
CC1=C(/C=C/C(=O)/C=C/c2ccccc2C)C(C)(C)CCC1,> 100,96,> 100,> 100,72,55.5,25,30.5,> 100,–,inactive
CC1=C(/C=C/C(=O)/C=C/c2cccnc2)C(C)(C)CCC1,> 100,10.5,3.9,> 100,35,> 100,6.25,12.5,6.25,12.5,inactive
CC1=C(/C=C/C(=O)/C=C/c2cccc3ccccc23)C(C)(C)CCC1,98,> 100,55,> 100,71.5,–,25,55.5,25,–,–
CC1=C(/C=C/C(=O)/C=C/c2ccc(Br)cc2)C(C)(C)CCC1,–,–,–,–,–,> 100,–,> 100,–,> 100,–
COc1ccccc1/C=C/C=C/C(=O)/C=C/C1=C(C)CCCC1(C)C,71.5,34,80,19.5,> 100,> 100,25,> 100,> 100,32.5,–
CC1(C)S[C@@H]2[C@H](NC(=O)[C@H](N)c3ccc(O)cc3)C(=O)N2[C@H]1C(=O)O [AMOXICILLIN],–,–,–,–,–,0.9,0.5,0.12,0.5,1,–
CC1=C(/C=C/C(=O)/C=C/c2ccccc2)C(C)(C)CCC1,> 100,61.5,> 100,78,> 100,12.5,3.12,1.56,3.12,12.5,inactive
CC1=C(/C=C/C(=O)/C=C/c2ccc(C#N)cc2)C(C)(C)CCC1,90.5,> 100,52.4,> 100,80,> 100,> 100,37,42,–,–
CC1=C(/C=C/C(=O)/C=C/c2ccc(F)cc2)C(C)(C)CCC1,> 100,15.6,15.6,> 100,12.5,–,25,> 100,25.5,–,–
CC1=C(/C=C/C(=O)/C=C/c2ccccc2Br)C(C)(C)CCC1,> 100,3.9,7.6,> 100,31.2,–,40.2,–,25,> 100,–
CC1=C(/C=C/C(=O)/C=C/c2ccccc2Cl)C(C)(C)CCC1,94,12.5,33.5,> 100,11.5,> 100,0.78,1.56,1.56,12.5,–
COC1=CC(=O)C[C@@H](C)[C@]12Oc1c(Cl)c(OC)cc(OC)c1C2=O [GRISEOFULVIN],1.9,1.9,1.9,1.9,1.9,–,–,–,–,–,–
CC1=C(/C=C/C(=O)/C=C/c2ccoc2)C(C)(C)CCC1,> 100,> 100,61.4,72.5,74,74,22.5,> 100,–,> 100,–
COc1ccc(/C=C/C(=O)/C=C/C2=C(C)CCCC2(C)C)cc1,–,–,–,–,–,> 100,–,> 100,25,–,–
COc1cc(/C=C/C(=O)/C=C/C2=C(C)CCCC2(C)C)cc(OC)c1OC,–,–,–,–,–,45,> 100,–,19.5,22.5,inactive
COc1ccc(/C=C/C(=O)/C=C/C2=C(C)CCCC2(C)C)cc1OC,–,–,–,–,–,> 100,22.5,42,–,55.5,–
O=C(O)c1cn(C2CC2)c2cc(N3CCNCC3)c(F)cc2c1=O [CIPROFLOXACIN],–,–,–,–,–,–,0.75,0.9,1.2,1.8,–
CC1=C(/C=C/C(=O)/C=C/c2ccccc2[N+](=O)[O-])C(C)(C)CCC1,> 100,42.5,32.4,58.4,> 100,25,3.12,12.5,6.25,3.12,inactive
CC1=C(/C=C/C(=O)/C=C/c2ccccc2F)C(C)(C)CCC1,> 100,11.4,9.9,> 100,44.5,> 100,–,> 100,> 100,–,–
CC1=C(/C=C/C(=O)/C=C/c2ccc([N+](=O)[O-])cc2)C(C)(C)CCC1,82,19.5,9.6,90.4,11.2,> 100,3.12,6.25,25,12.5,–
CC1=C(/C=C/C(=O)/C=C/c2ccc(C)cc2)C(C)(C)CCC1,> 100,40.5,> 100,> 100,46,> 100,25,–,> 100,65,–

# From ChEMBL document CHEMBL2150893, “Synthesis of β-ionone derived chalcones as potent antimicrobial agents” (2012)
